ChEMBL document CHEMBL1938268, “Synthesis, characterization and in vitro biological evaluation of some novel diarylsulfonylureas as potential cytotoxic and antimicrobial agents” (Bioorg Med Chem Lett, 2012)
In brackets after ≈: the same amount, converted by molar mass.

Legend:
[1] = system: Klebsiella pneumoniae; assay: Antibacterial activity against Klebsiella pneumoniae NCIM 5082 after 24 hrs by agar well diffusion assay; format: functional; conditions: NCIM 5082, 24 h
Method in brief: (§1)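 Agar well diffusion per NCCLS; NCIM standard strains. Nutrient agar seeded with 0.1 mL bacterial suspension in sterile 0.85% saline at 10⁵ CFU/mL. Plates in triplicate, 37 0.5 °C, 24 h. MIC taken as lowest concentration giving complete growth inhibition.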

[2] = system: Penicillium chrysogenum; assay: Antifungal activity against Penicillium chrysogenum NCIM 738 after 48 hrs by agar well diffusion assay; format: functional; conditions: NCIM 738, 48 h
Method in brief: (§2)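 Fungal spore suspensions in sterile distilled water set to final 10⁶ CFU/mL; 0.1 mL spread on Potato-Dextrose-Agar. NCCLS agar well diffusion with NCIM standard strains: 6 mm wells given 0.1 mL compound diluted in 1% DMSO, final 16 to 512 µg/mL. Triplicate plates held 48 h at 28 0.2 °C. MIC is lowest concentration fully inhibiting growth.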

[3] = system: Aspergillus oryzae; assay: Antifungal activity against Aspergillus oryzae NCIM 643 after 48 hrs by agar well diffusion assay; format: functional; conditions: NCIM 643, 48 h; method in brief: as §2
[4] = system: Pseudomonas aeruginosa; assay: Antibacterial activity against Pseudomonas aeruginosa NCIM 2036 after 24 hrs by agar well diffusion assay; format: functional; conditions: NCIM 2036, 24 h; method in brief: as §1
[5] = system: Micrococcus luteus; assay: Antibacterial activity against Micrococcus luteus NCIM 2155 after 24 hrs by agar well diffusion assay; format: functional; conditions: NCIM 2155, 24 h; method in brief: as §1
[6] = system: Bacillus pumilus; assay: Antibacterial activity against Bacillus pumilus NCIM 2327 after 24 hrs by agar well diffusion assay; conditions: NCIM 2327, 24 h
[7] = Toxicity against Brine shrimp nauplii after 24 hrs; format: organism-based; conditions: artemia salina, in vivo; read-out: ED50
Method in brief: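 Artemia salina nauplii hatched 38 h in sterile brine (sea salt 38 g/L, pH 8.5) under aeration; 10 nauplii per vial exposed to graded compound concentrations in 5 mL final volume, 37 °C, 24 h under incandescent light. Survivors counted; percent lethality versus vehicle-treated controls; ED50 from probit analysis; podophyllotoxin positive control.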

[8] = system: Proteus vulgaris; assay: Antibacterial activity against Proteus vulgaris NCIM 2813 after 24 hrs by agar well diffusion assay; format: functional; conditions: NCIM 2813, 24 h; method in brief: as §1
[9] = system: Staphylococcus aureus; assay: Antibacterial activity against Staphylococcus aureus NCIM 2079 after 24 hrs by agar well diffusion assay; format: functional; conditions: NCIM 2079, 24 h; method in brief: as §1
[10] = system: Escherichia coli; assay: Antibacterial activity against Escherichia coli NCIM 2065 after 24 hrs by agar well diffusion assay; format: functional; conditions: NCIM 2065, 24 h; method in brief: as §1
[11] = system: Candida albicans; assay: Antifungal activity against Candida albicans NCIM 3102 after 48 hrs by agar well diffusion assay; format: functional; conditions: NCIM 3102, 48 h; method in brief: as §2
[12] = system: Aspergillus niger; assay: Antifungal activity against Aspergillus niger NCIM 548 after 48 hrs by agar well diffusion assay; format: functional; conditions: NCIM 548, 48 h; method in brief: as §2
[13] = system: Bacillus subtilis; assay: Antibacterial activity against Bacillus subtilis NCIM 2063 after 24 hrs by agar well diffusion assay; format: functional; conditions: NCIM 2063, 24 h; method in brief: as §1

| SMILES | MIC [1] [µg/mL] | MIC [2] [µg/mL] | MIC [3] [µg/mL] | MIC [4] [µg/mL] | MIC [5] [µg/mL] | MIC [6] [µg/mL] | LC50 at 24 h [7] [µg/mL] | MIC [8] [µg/mL] | MIC [9] [µg/mL] | MIC [10] [µg/mL] | MIC [11] [µg/mL] | MIC [12] [µg/mL] | MIC [13] [µg/mL] |
| --- | --- | --- | --- | --- | --- | --- | --- | --- | --- | --- | --- | --- | --- |
| Cc1ccc(S(=O)(=O)NC(=O)Nc2ccccc2C(=O)/C=C/c2ccccc2)cc1 | 512 (≈ 1220 µM) | 512 (≈ 1220 µM) | 512 (≈ 1220 µM) | 512 (≈ 1220 µM) | 512 (≈ 1220 µM) | 512 (≈ 1220 µM) | 25 (≈ 59.5 µM) | 512 (≈ 1220 µM) | 512 (≈ 1220 µM) | 512 (≈ 1220 µM) | 512 (≈ 1220 µM) | 512 (≈ 1220 µM) | 512 (≈ 1220 µM) |
| Cc1ccc(S(=O)(=O)NC(=O)Nc2ccccc2C(=O)/C=C/c2ccc[nH]2)cc1 | 256 (≈ 625 µM) | 256 (≈ 625 µM) | 256 (≈ 625 µM) | 256 (≈ 625 µM) | 256 (≈ 625 µM) | 128 (≈ 313 µM) | 32.1 (≈ 78.4 µM) | 256 (≈ 625 µM) | 128 (≈ 313 µM) | 128 (≈ 313 µM) | 256 (≈ 625 µM) | 256 (≈ 625 µM) | 256 (≈ 625 µM) |
| Cc1ccc(S(=O)(=O)NC(=O)Nc2ccccc2C(=O)/C=C/c2cccc(Br)c2)cc1 | 128 (≈ 256 µM) | 128 (≈ 256 µM) | 128 (≈ 256 µM) | 32 (≈ 64.1 µM) | 16 (≈ 32 µM) | 16 (≈ 32 µM) | 4.02 (≈ 8.05 µM) | 16 (≈ 32 µM) | 64 (≈ 128 µM) | 16 (≈ 32 µM) | 128 (≈ 256 µM) | 64 (≈ 128 µM) | 16 (≈ 32 µM) |
| Cc1ccc(S(=O)(=O)NC(=O)Nc2ccccc2C(=O)/C=C/c2cccc([N+](=O)[O-])c2)cc1 | 256 (≈ 550 µM) | 256 (≈ 550 µM) | 256 (≈ 550 µM) | 256 (≈ 550 µM) | 256 (≈ 550 µM) | 256 (≈ 550 µM) | 44.5 (≈ 95.5 µM) | 256 (≈ 550 µM) | 256 (≈ 550 µM) | 256 (≈ 550 µM) | 256 (≈ 550 µM) | 256 (≈ 550 µM) | 256 (≈ 550 µM) |
| Cc1ccc(S(=O)(=O)NC(=O)Nc2ccccc2C(=O)/C=C/c2cccc(F)c2)cc1 | 64 (≈ 146 µM) | 64 (≈ 146 µM) | 64 (≈ 146 µM) | 16 (≈ 36.5 µM) | 64 (≈ 146 µM) | 16 (≈ 36.5 µM) | 4.13 (≈ 9.42 µM) | 64 (≈ 146 µM) | 16 (≈ 36.5 µM) | 16 (≈ 36.5 µM) | 64 (≈ 146 µM) | 64 (≈ 146 µM) | 16 (≈ 36.5 µM) |
| Cc1ccc(S(=O)(=O)NC(=O)Nc2ccccc2C(=O)/C=C/c2ccccc2Cl)cc1 | 128 (≈ 281 µM) | 128 (≈ 281 µM) | 128 (≈ 281 µM) | 64 (≈ 141 µM) | 128 (≈ 281 µM) | 64 (≈ 141 µM) | 12.8 (≈ 28.1 µM) | 128 (≈ 281 µM) | 64 (≈ 141 µM) | 64 (≈ 141 µM) | 128 (≈ 281 µM) | 128 (≈ 281 µM) | 64 (≈ 141 µM) |
| Cc1ccc(S(=O)(=O)NC(=O)Nc2ccccc2C(=O)/C=C/c2ccccc2[N+](=O)[O-])cc1 | 32 (≈ 68.7 µM) | 16 (≈ 34.4 µM) | 16 (≈ 34.4 µM) | 16 (≈ 34.4 µM) | 32 (≈ 68.7 µM) | 16 (≈ 34.4 µM) | 40.1 (≈ 86.2 µM) | 32 (≈ 68.7 µM) | 16 (≈ 34.4 µM) | 32 (≈ 68.7 µM) | 16 (≈ 34.4 µM) | 16 (≈ 34.4 µM) | 16 (≈ 34.4 µM) |
| Cc1ccc(S(=O)(=O)NC(=O)Nc2ccccc2C(=O)/C=C/c2ccc(F)cc2)cc1 | 16 (≈ 36.5 µM) | 64 (≈ 146 µM) | 64 (≈ 146 µM) | 32 (≈ 73 µM) | 64 (≈ 146 µM) | 32 (≈ 73 µM) | 3.96 (≈ 9.03 µM) | 16 (≈ 36.5 µM) | 32 (≈ 73 µM) | 32 (≈ 73 µM) | 64 (≈ 146 µM) | 64 (≈ 146 µM) | 16 (≈ 36.5 µM) |
| COc1ccc(/C=C/C(=O)c2ccccc2NC(=O)NS(=O)(=O)c2ccc(C)cc2)cc1 | 128 (≈ 284 µM) | 128 (≈ 284 µM) | 128 (≈ 284 µM) | 64 (≈ 142 µM) | 128 (≈ 284 µM) | 128 (≈ 284 µM) | 28.1 (≈ 62.4 µM) | 128 (≈ 284 µM) | 128 (≈ 284 µM) | 128 (≈ 284 µM) | 128 (≈ 284 µM) | 128 (≈ 284 µM) | 64 (≈ 142 µM) |
| CC(=O)N1CCN(c2ccc(OCC3COC(Cn4ccnc4)(c4ccc(Cl)cc4Cl)O3)cc2)CC1 (configuration not stated) [KETOCONAZOLE] |  | 16 (≈ 30.1 µM) | 16 (≈ 30.1 µM) |  |  |  |  |  |  |  | 16 (≈ 30.1 µM) | 16 (≈ 30.1 µM) |  |
| CCOc1cc(/C=C/C(=O)c2ccccc2NC(=O)NS(=O)(=O)c2ccc(C)cc2)ccc1O | 512 (≈ 1070 µM) | 512 (≈ 1070 µM) | 512 (≈ 1070 µM) | 128 (≈ 266 µM) | 512 (≈ 1070 µM) | 64 (≈ 133 µM) | 19.2 (≈ 40 µM) | 512 (≈ 1070 µM) | 128 (≈ 266 µM) | 64 (≈ 133 µM) | 512 (≈ 1070 µM) | 512 (≈ 1070 µM) | 128 (≈ 266 µM) |
| Cc1ccc(/C=C/C(=O)c2ccccc2NC(=O)NS(=O)(=O)c2ccc(C)cc2)cc1 | 256 (≈ 589 µM) | 256 (≈ 589 µM) | 256 (≈ 589 µM) | 256 (≈ 589 µM) | 256 (≈ 589 µM) | 256 (≈ 589 µM) | 15.3 (≈ 35.2 µM) | 256 (≈ 589 µM) | 128 (≈ 295 µM) | 256 (≈ 589 µM) | 256 (≈ 589 µM) | 256 (≈ 589 µM) | 256 (≈ 589 µM) |
| COc1ccc(/C=C/C(=O)c2ccccc2NC(=O)NS(=O)(=O)c2ccc(C)cc2)cc1OC | 128 (≈ 266 µM) | 128 (≈ 266 µM) | 128 (≈ 266 µM) | 32 (≈ 66.6 µM) | 128 (≈ 266 µM) | 64 (≈ 133 µM) | 12.9 (≈ 26.8 µM) | 128 (≈ 266 µM) | 64 (≈ 133 µM) | 64 (≈ 133 µM) | 128 (≈ 266 µM) | 128 (≈ 266 µM) | 32 (≈ 66.6 µM) |
| Cc1ccc(S(=O)(=O)NC(=O)Nc2ccccc2C(=O)/C=C/c2ccc(Cl)cc2Cl)cc1 | 64 (≈ 131 µM) | 64 (≈ 131 µM) | 64 (≈ 131 µM) | 16 (≈ 32.7 µM) | 64 (≈ 131 µM) | 32 (≈ 65.4 µM) | 8.34 (≈ 17 µM) | 64 (≈ 131 µM) | 32 (≈ 65.4 µM) | 32 (≈ 65.4 µM) | 64 (≈ 131 µM) | 64 (≈ 131 µM) | 16 (≈ 32.7 µM) |
| COc1cccc(/C=C/C(=O)c2ccccc2NC(=O)NS(=O)(=O)c2ccc(C)cc2)c1 | 128 (≈ 284 µM) | 128 (≈ 284 µM) | 128 (≈ 284 µM) | 128 (≈ 284 µM) | 128 (≈ 284 µM) | 128 (≈ 284 µM) | 23.2 (≈ 51.4 µM) | 128 (≈ 284 µM) | 128 (≈ 284 µM) | 128 (≈ 284 µM) | 128 (≈ 284 µM) | 128 (≈ 284 µM) | 128 (≈ 284 µM) |
| COc1cc([C@@H]2c3cc4c(cc3[C@H](O)[C@H]3COC(=O)[C@H]23)OCO4)cc(OC)c1OC [PODOFILOX] |  |  |  |  |  |  | 3.61 (≈ 8.71 µM) |  |  |  |  |  |  |
